# Experiments:
# [1] = target: T1, Estrogen receptor (Homo sapiens) (UniProt P03372); experiment: Downregulation of ERalpha expression in human MCF7 cells at 1 uM after 6 hrs by Western blot method relative to lamin B; assay type: cell-based
# T1 sequence (whole entry): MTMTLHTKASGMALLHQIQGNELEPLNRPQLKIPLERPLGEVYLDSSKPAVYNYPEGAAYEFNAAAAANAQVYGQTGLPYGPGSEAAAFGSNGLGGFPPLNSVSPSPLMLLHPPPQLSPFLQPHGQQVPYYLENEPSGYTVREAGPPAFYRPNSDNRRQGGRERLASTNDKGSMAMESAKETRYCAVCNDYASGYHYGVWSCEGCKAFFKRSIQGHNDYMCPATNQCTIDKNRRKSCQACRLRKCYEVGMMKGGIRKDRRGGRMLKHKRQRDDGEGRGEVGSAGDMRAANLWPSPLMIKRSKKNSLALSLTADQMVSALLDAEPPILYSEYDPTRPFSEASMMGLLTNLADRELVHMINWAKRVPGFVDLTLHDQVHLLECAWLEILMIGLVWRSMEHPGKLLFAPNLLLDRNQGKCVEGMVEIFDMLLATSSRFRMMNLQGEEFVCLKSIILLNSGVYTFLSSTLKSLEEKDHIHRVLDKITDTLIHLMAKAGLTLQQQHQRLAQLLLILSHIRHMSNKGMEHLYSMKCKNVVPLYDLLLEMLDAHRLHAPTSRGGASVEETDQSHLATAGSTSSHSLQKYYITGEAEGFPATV
# In short: (§1)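 MCF-7 cells kept in DMEM with 10% FBS, kanamycin and 10 μg/mL insulin, then exposed to compounds for 6 h. Lysates made in SDS buffer (0.1 M Tris-HCl pH 8.0, 10% glycerol, 1% SDS), boiled, BCA-normalized and run on SDS-PAGE. Blots probed with anti-ERα, AR, AhR or VDR and β-actin or lamin B. Chemiluminescence quantified as target/loading-protein ratio; means ± S.E., n=3.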
# [2] = target: T2, Aryl hydrocarbon receptor (Homo sapiens, UniProt P35869); experiment: Downregulation of AhR expression in human MCF7 cells at 10 uM after 6 hrs by Western blot method relative to lamin B; assay type: cell-based; conditions: mcf7, 6 h; in short: as §1
# T2 sequence (P35869 whole entry): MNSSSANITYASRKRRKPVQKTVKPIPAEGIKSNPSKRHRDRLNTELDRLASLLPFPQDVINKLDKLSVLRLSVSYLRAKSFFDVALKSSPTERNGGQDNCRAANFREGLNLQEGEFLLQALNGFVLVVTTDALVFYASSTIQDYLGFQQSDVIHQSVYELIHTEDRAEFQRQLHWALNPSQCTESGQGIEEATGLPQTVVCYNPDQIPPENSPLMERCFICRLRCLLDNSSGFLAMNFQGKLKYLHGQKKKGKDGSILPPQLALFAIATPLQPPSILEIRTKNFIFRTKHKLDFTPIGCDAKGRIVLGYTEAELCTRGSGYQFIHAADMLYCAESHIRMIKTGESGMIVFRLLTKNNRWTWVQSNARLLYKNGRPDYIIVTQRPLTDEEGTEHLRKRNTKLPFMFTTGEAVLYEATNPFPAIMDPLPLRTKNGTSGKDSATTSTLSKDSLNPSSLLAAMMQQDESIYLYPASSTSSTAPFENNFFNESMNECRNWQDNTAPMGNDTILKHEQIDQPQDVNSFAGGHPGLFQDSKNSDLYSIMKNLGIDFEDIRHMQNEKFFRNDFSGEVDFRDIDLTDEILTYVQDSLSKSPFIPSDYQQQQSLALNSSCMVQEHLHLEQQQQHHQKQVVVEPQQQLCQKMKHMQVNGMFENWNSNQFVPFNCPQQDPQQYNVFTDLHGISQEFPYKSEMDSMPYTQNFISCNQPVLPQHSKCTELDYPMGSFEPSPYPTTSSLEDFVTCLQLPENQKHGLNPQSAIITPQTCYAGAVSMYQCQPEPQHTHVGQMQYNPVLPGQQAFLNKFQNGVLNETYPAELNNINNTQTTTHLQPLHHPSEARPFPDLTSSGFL
# [3] = target: T1, Estrogen receptor (Homo sapiens); experiment: Downregulation of ERalpha expression in human MCF7 cells at 10 uM after 6 hrs in presence of proteasome inhibitor MG132 by Western blot method relative to lamin B; assay type: cell-based; in short: as §1
# [4] = target: T3, Androgen receptor (Homo sapiens) (UniProt P10275); experiment: Downregulation of androgen receptor expression in human MCF7 cells at 1 uM after 6 hrs in presence of proteasome inhibitor MG132 by Western blot method relative to lamin B; assay type: cell-based; in short: as §1
# T3 sequence (whole entry): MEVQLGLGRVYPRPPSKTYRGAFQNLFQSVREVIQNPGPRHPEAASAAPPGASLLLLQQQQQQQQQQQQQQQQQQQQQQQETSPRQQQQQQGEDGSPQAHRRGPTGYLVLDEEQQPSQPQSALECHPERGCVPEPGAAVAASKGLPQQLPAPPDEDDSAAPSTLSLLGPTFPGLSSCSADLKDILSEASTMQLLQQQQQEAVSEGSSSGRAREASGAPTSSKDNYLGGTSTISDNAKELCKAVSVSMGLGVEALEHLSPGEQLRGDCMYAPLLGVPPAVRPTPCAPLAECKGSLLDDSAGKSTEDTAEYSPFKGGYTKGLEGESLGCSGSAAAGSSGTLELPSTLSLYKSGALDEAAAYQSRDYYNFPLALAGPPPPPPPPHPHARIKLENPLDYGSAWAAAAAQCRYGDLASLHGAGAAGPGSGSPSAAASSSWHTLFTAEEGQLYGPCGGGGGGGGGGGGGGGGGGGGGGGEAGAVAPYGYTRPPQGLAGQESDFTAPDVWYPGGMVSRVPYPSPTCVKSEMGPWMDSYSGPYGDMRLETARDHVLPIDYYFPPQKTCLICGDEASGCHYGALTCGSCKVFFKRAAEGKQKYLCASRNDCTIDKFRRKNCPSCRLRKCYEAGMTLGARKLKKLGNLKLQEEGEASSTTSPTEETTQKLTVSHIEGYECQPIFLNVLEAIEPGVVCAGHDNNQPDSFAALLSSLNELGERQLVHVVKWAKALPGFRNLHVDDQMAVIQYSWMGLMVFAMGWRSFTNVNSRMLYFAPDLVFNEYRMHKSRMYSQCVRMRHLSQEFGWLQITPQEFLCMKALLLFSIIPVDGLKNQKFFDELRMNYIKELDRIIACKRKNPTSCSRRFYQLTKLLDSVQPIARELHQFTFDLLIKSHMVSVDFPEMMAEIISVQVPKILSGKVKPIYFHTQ
# [5] = target: T4, Estrogen receptor (Homo sapiens, UniProt P03372); experiment: Displacement of Fluormone ES2 Green from full-length untagged human ERalpha expressed in insect cells after 2 hrs by fluorescence polarization assay
# T4 sequence (P03372 whole entry): T1 sequence (whole entry)
smiles,measurement,setting,value
CCCCCCCCCCNCCOc1ccc(C(CCC)(CCC)c2ccc(O)c(C)c2)cc1C,Activity,[1],58 to 76%
same,Activity,[2],81%
same,Activity,[3],105%
same,Activity,[4],96%
same,IC50,[5],4.9 nM

# Source: ChEMBL document CHEMBL4138058, “Design and synthesis of novel selective estrogen receptor degradation inducers based on the diphenylheptane skeleton” (Medchemcomm, 2017)
